Activity calls are given as the source filed them. The rule behind the calls is not given here.
Tests used:
[1] = target: T1, Cellular tumor antigen p53 (Homo sapiens, UniProt P04637); assay: Activation of p53 in human NUGC4 cells assessed as change in ATM mRNA level at 60 uM after 18 hrs by RT-PCR method relative to control; format: cell-based; details: read-out: FC
Method in brief: (§1)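 p53 signalling qPCR array covering 84 p53 pathway genes. Cells were exposed for 18 h, and compound and control wells both held 0.5% DMSO. Total RNA was extracted and purified. Fold-changes were calculated by the ΔΔCt method against the untreated sample, with β2-microglobulin (B2M) as the housekeeping gene. Each cell line was run in two independent biological replicates.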

[2] = target: T1, Cellular tumor antigen p53; assay: Activation of p53 in human NUGC4 cells assessed as change in NFKB1 mRNA level at 60 uM after 18 hrs by RT-PCR method relative to control; format: cell-based; details: read-out: FC
Method in brief: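 p53-signalling qPCR array (84 pathway genes): cells treated 18 h in 0.5% DMSO, with DMSO-matched controls. Total RNA was extracted and fold-change quantified by the ΔΔCt method with β2-microglobulin (B2M) as housekeeping gene, normalized to the untreated sample. Two independent biological replicates per cell line.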

[3] = target: T1, Cellular tumor antigen p53; assay: Activation of p53 in human NUGC4 cells assessed as change in TNF mRNA level at 60 uM after 18 hrs by RT-PCR method relative to control; format: cell-based; details: read-out: FC
[4] = target: T1, Cellular tumor antigen p53; assay: Activation of p53 in human NUGC4 cells assessed as change in PRC1 mRNA level at 60 uM after 18 hrs by RT-PCR method relative to control; format: cell-based; details: read-out: FC
[5] = target: T1, Cellular tumor antigen p53; assay: Activation of p53 in human NUGC4 cells assessed as change in PTTG1 mRNA level at 60 uM after 18 hrs by RT-PCR method relative to control; format: cell-based; details: read-out: FC
[6] = target: T1, Cellular tumor antigen p53; assay: Activation of p53 in human NUGC4 cells assessed as change in JUN mRNA level at 60 uM after 18 hrs by RT-PCR method relative to control; format: cell-based; details: read-out: FC
Method in brief: (§2)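 p53 signaling qPCR array of 84 p53-pathway genes. Cells were treated in 6-well plates for 18 h with 0.5% DMSO in compound and control samples. Total RNA was extracted and fold-changes were obtained by the ΔΔCt method against untreated control, with β2-microglobulin (B2M) as housekeeping gene. Two independent biological replicates per cell line.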

[7] = target: T1, Cellular tumor antigen p53; assay: Activation of p53 in human NUGC4 cells assessed as change in RELA mRNA level at 60 uM after 18 hrs by RT-PCR method relative to control; format: cell-based; details: read-out: FC
Huh-7 = assay: Upregulation of BBC3 mRNA level in p53 Y220C mutant knockout human HuH7 cells at 30 uM after 18 hrs by RT-PCR method; format: functional, cell-based
[8] = system: Cellular tumor antigen p53 (Homo sapiens), P04637 [Y220C]; assay: Activation of p53 Y220C mutant in human NUGC3 cells assessed as change in CDK1 mRNA level at 60 uM after 18 hrs by RT-PCR method relative to control; format: cell-based
Method in brief: (§3)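 p53 signalling qPCR array covering 84 genes. Cells were exposed for 18 h, with 0.5% DMSO in both compound and control samples. Total RNA was extracted and purified. Fold-changes were calculated by ΔΔCt using β2-microglobulin (B2M) as the housekeeping gene. Two independent biological replicates were run per cell line.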

[9] = target: T1, Cellular tumor antigen p53; assay: Activation of p53 in human NUGC4 cells assessed as change in TSC1 mRNA level at 60 uM after 18 hrs by RT-PCR method relative to control; format: cell-based; details: read-out: FC
[10] = target: T1, Cellular tumor antigen p53; assay: Activation of p53 in human NUGC4 cells assessed as change in GML mRNA level at 60 uM after 18 hrs by RT-PCR method relative to control; format: cell-based; details: read-out: FC; method in brief: as §2
[11] = system: Cellular tumor antigen p53 (Homo sapiens), P04637 [Y220C]; assay: Activation of p53 Y220C mutant in human NUGC3 cells assessed as change in JUN mRNA level at 60 uM after 18 hrs by RT-PCR method relative to control; format: cell-based; method in brief: as §1
[12] = system: Cellular tumor antigen p53 (Homo sapiens), P04637 [Y220C]; assay: Activation of p53 Y220C mutant in human NUGC3 cells assessed as change in CCNG1 mRNA level at 60 uM after 18 hrs by RT-PCR method relative to control; format: cell-based; method in brief: as §3
[13] = target: T1, Cellular tumor antigen p53; assay: Activation of p53 in human NUGC4 cells assessed as change in TNFRSF10D mRNA level at 60 uM after 18 hrs by RT-PCR method relative to control; format: cell-based; details: read-out: FC
[14] = system: Cellular tumor antigen p53 (Homo sapiens), P04637 [Y220C]; assay: Activation of p53 Y220C mutant in human NUGC3 cells assessed as change in BAX mRNA level at 60 uM after 18 hrs by RT-PCR method relative to control; format: cell-based; method in brief: as §3
[15] = target: T1, Cellular tumor antigen p53; assay: Activation of p53 in human NUGC4 cells assessed as change in MCL1 mRNA level at 60 uM after 18 hrs by RT-PCR method relative to control; format: cell-based; details: read-out: FC; method in brief: as §2
[16] = system: Cellular tumor antigen p53 (Homo sapiens), P04637 [Y220C]; assay: Activation of p53 Y220C mutant in human NUGC3 cells assessed as change in PTTG1 mRNA level at 60 uM after 18 hrs by RT-PCR method relative to control; format: cell-based; method in brief: as §1
[17] = target: T1, Cellular tumor antigen p53; assay: Activation of p53 in human NUGC4 cells assessed as change in MLH1 mRNA level at 60 uM after 18 hrs by RT-PCR method relative to control; format: cell-based; details: read-out: FC; method in brief: as §2
[18] = system: Cellular tumor antigen p53 (Homo sapiens), P04637 [Y220C]; assay: Activation of p53 Y220C mutant in human NUGC3 cells assessed as change in CHEK2 mRNA level at 60 uM after 18 hrs by RT-PCR method relative to control; format: cell-based; method in brief: as §3
[19] = system: Cellular tumor antigen p53 (Homo sapiens), P04637 [Y220C]; assay: Activation of p53 Y220C mutant in human NUGC3 cells assessed as change in CASP2 mRNA level at 60 uM after 18 hrs by RT-PCR method relative to control; format: cell-based; method in brief: as §3
[20] = system: Cellular tumor antigen p53 (Homo sapiens), P04637 [Y220C]; assay: Activation of p53 Y220C mutant in human NUGC3 cells assessed as change in TP53AIP1 mRNA level at 60 uM after 18 hrs by RT-PCR method relative to control; format: cell-based; method in brief: as §1
[21] = system: Cellular tumor antigen p53 (Homo sapiens), P04637 [Y220C]; assay: Activation of p53 Y220C mutant in human NUGC3 cells assessed as change in HDAC1 mRNA level at 60 uM after 18 hrs by RT-PCR method relative to control; format: cell-based; method in brief: as §3
[22] = system: Cellular tumor antigen p53 (Homo sapiens), P04637 [Y220C]; assay: Activation of p53 Y220C mutant in human NUGC3 cells assessed as change in WT1 mRNA level at 60 uM after 18 hrs by RT-PCR method relative to control; format: cell-based; method in brief: as §1
[23] = target: T1, Cellular tumor antigen p53; assay: Activation of p53 in human NUGC4 cells assessed as change in MDM4 mRNA level at 60 uM after 18 hrs by RT-PCR method relative to control; format: cell-based; details: read-out: FC; method in brief: as §2
[24] = system: Cellular tumor antigen p53 (Homo sapiens), P04637 [Y220C]; assay: Activation of p53 Y220C mutant in human NUGC3 cells assessed as change in CCNH mRNA level at 60 uM after 18 hrs by RT-PCR method relative to control; format: cell-based; method in brief: as §3
[25] = system: Cellular tumor antigen p53 (Homo sapiens), P04637 [Y220C]; assay: Activation of p53 Y220C mutant in human NUGC3 cells assessed as change in S1AH1 mRNA level at 60 uM after 18 hrs by RT-PCR method relative to control; format: cell-based; method in brief: as §1
[26] = system: Cellular tumor antigen p53 (Homo sapiens), P04637 [Y220C]; assay: Activation of p53 Y220C mutant in human NUGC3 cells assessed as change in BAI1 mRNA level at 60 uM after 18 hrs by RT-PCR method relative to control; format: cell-based; method in brief: as §3
[27] = target: T1, Cellular tumor antigen p53; assay: Activation of p53 in human NUGC4 cells assessed as change in CDKN1A mRNA level at 60 uM after 18 hrs by RT-PCR method relative to control; format: cell-based; details: read-out: FC; method in brief: as §2

`CCNC(=O)c1c(O)c(I)c(-n2cccc2)c2sc(N(CC)CC)nc12` showed a fold induction at 60 µM [1] of 1, a fold induction at 60 µM [2] of 0.8 and a fold induction at 60 µM [3] of 1.1. It also gave a fold induction at 60 µM [4] of 0.8, a fold induction at 60 µM [5] of 0.9 and a fold induction at 60 µM [6] of 0.7. For the same molecule, the fold induction at 60 µM [7] was 0.8, the Activity (Huh-7) was “inactive” and the fold change (FC) [8] was 1.5. For the same molecule, the fold induction at 60 µM [9] was 1.1, the fold induction at 60 µM [10] was 1.9 and the fold change (FC) [11] was 0.9. The fold change (FC) [12] was 1.2, the fold induction at 60 µM [13] was 1 and the fold change (FC) [14] was 1.1. It also gave a fold induction at 60 µM [15] of 0.8, a fold change (FC) [16] of 1.5 and a fold induction at 60 µM [17] of 1. For the same molecule, the fold change (FC) [18] was 1.1, the fold change (FC) [19] was 1.1 and the fold change (FC) [20] was 1.5. The fold change (FC) [21] was 0.6, the fold change (FC) [22] was 1.5 and the fold induction at 60 µM [23] was 0.9. It also gave a fold change (FC) [24] of 1.4, a fold change (FC) [25] of 1.5 and a fold change (FC) [26] of 1.5. It also gave a fold induction at 60 µM [27] of 1.3.

From ChEMBL document CHEMBL4152234, “Aminobenzothiazole derivatives stabilize the thermolabile p53 cancer mutant Y220C and show anticancer activity in p53-Y220C cell lines” (Eur J Med Chem, 2018)
